From the EternaBench riboswitch data

Test system: MS2 coat protein
Assay: apparent Kd, MS2 coat protein; higher = weaker binding; RNA-MaP array; FMN 200 µM where present
Method in brief: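 Stalled E. coli RNA polymerase transcribed each design on Illumina sequencing-chip clusters. The clusters were titrated with SNAP-549-labelled MS2 coat protein, starting at 0.7 or 1.5 nM and doubling up to 3 µM, first without ligand and then with constant ligand, in 100 mM Tris-HCl pH 7.5, 80 mM KCl, 4 mM MgCl2, BSA, DTT, yeast tRNA and Tween-20. Green signal was normalised to red-channel RNA signal and to the control-cluster median Fmax. The apparent Kd is the median of filtered binding-curve fits made for each cluster.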

[1] = designed as: OFF switch for flavin mononucleotide, no ligand
[2] = ligand present: flavin mononucleotide, designed as: OFF switch for flavin mononucleotide
[3] = designed as: ON switch for flavin mononucleotide, no ligand
[4] = ligand present: flavin mononucleotide, designed as: ON switch for flavin mononucleotide

Sequence: CACUGCAAUGUAGGAUAUCGACUGGAUAACAGUCGAGAAGGACAUGAGGAUCACCCAUGUACUAAUAGUGAUAAUAAAGCAGUG
- apparent Kd [1]: 13.5 nM
- apparent Kd [2]: 55 nM

Sequence: CAGAACGUCUGAUGAGACCCGCGGCAGGAUAUGCCUGACGUGGACAUGAGGAUCACCCAUGUAAGGCAGAAGGGCCGUUCAGUG
- apparent Kd [1]: 23 nM
- apparent Kd [2]: 95.5 nM

Sequence: CAGAAGUCAGGAUAUGCUGCUCGUCACUUGCGUGAUGAGUAGCAGAAGGGACAUGAGGAUCACCCAUGUAAAGC
- apparent Kd [1]: 53.5 nM
- apparent Kd [2]: 87.1 nM

Sequence: CAGAGGAUGUAAGGAUAUCGUCAGGAAUACUGACGAGAAGGUACAUGAGGAUCACCCAUGUAUAUGAAAGAUAAUAAACCUCUG
- apparent Kd [1]: 14.4 nM
- apparent Kd [2]: 17.2 nM

Sequence: CAGCAAGUCACAGGAUAUGGUGAUGUACAUGAGGAUCACCCAUGUCCGUCUUCUCUCACAAGAUGCCAGAAGGGUGACUUCCGG
- apparent Kd [3]: 950 nM
- apparent Kd [4]: 135 nM

Sequence: CAGCGAAAGCUGAAUCUGUAGAGAGAGGAUAUACAAGAAUAAGUCCAUACAUGAGGAUCACCCAUGUAGAAGGCUCUCUACAGU
- apparent Kd [1]: 7.28 nM
- apparent Kd [2]: 25.4 nM

Sequence: CAGCGAAAGUAGAAGGCAGUACUGAUACAGUACUGAGGAUAUACAUGAGGAUCACCCAUGUACUUCAGCUGGAAAUAAAUAAAU
- apparent Kd [1]: 5.94 nM
- apparent Kd [2]: 6.97 nM

Sequence: CAGCGCUGUCGAGAGGAUAUGCAGUGAUGGACAUGAGGAUCACCCAUGUUAGCGAUAGCAUUACGGUAGAAGGCUCUACAGCUGC
- apparent Kd [3]: 18 nM
- apparent Kd [4]: 15.1 nM

Sequence: CAGCGCUGUUGAGAGGAUAUGCGGUGAUGGACAUGAGGAUCACCCAUGUUAGCGACAGCAUUACGGUAGAAGGCUCCACAGCUGC
- apparent Kd [3]: 22.9 nM
- apparent Kd [4]: 13.8 nM

Sequence: CAGCGGUCAGGAUAUGCAUGGCGGGACUUGCGUCGUGGCGUGGAGAAGGGACAUGAGGAUCACCCAUGUGGGAA
- apparent Kd [1]: 134 nM
- apparent Kd [2]: 81.9 nM

Sequence: CAGCUACCCAGUAUGGGUAUUUUUACAGAAGGCCAGGUACAUGAGGAUCACCCAUGUUAAGUUAUGGAGGAUAUGUUAGUGUAU
- apparent Kd [3]: 27.9 nM
- apparent Kd [4]: 7.18 nM

Sequence: CAGGAGAACACAGGAUAUCCGUAAGACAUGAGGAUCACCCAUGUUUGUGGCCCGCCAGGGCUGACGGAGAAGGGUGACUCGCAC
- apparent Kd [3]: 9.04 nM
- apparent Kd [4]: 5.81 nM

Sequence: CAGGAUAGAGGAUAUACAUAGAUACAGAUUCAUGUGAUCCUACAUGAGGAUCACCCAUGUAGAAGGCUAUCCUG
- apparent Kd [1]: 315 nM
- apparent Kd [2]: 39.5 nM

Sequence: CAGGUAGACUGAGGAUAUACACAAAACAGCUAGUCUAUCUAGCUGAUCACAUGAGGAUCACCCAUGUAGAAGGCAGUCUGCCUG
- apparent Kd [1]: 19.2 nM
- apparent Kd [2]: 55.2 nM

Sequence: CAGUACUGAGGAUAUACAUGAGGAUCACCCAUGUGUUCCAGCUAGGAAACUAGCAAAAGUAGAAGGUAGUACUG
- apparent Kd [1]: 13.7 nM
- apparent Kd [2]: 56.5 nM

Sequence: CAGUACUGAGGAUAUACAUGAGGAUCACCCAUGUGUUCCAGCUAGGAAACUAGCAUAAGUAGAAGGCAGUACUG
- apparent Kd [1]: 21.2 nM
- apparent Kd [2]: 354 nM

Sequence: CAGUACUGAGGAUAUACAUGAGGAUCACCCAUGUGUUCCAGCUAGGAAACUGGCAAAAGUAGAAGGCAGUACUG
- apparent Kd [1]: 22.8 nM
- apparent Kd [2]: 320 nM

Sequence: CAGUACUGAGGAUAUACAUGAGGAUCACCCAUGUGUUCCAGGUAGGAAACUAGCAAAAGUAGAAGGCAGUACUG
- apparent Kd [1]: 19 nM
- apparent Kd [2]: 127 nM

Sequence: CAGUACUGAGGAUAUACAUGAGGAUCACCCAUGUGUUCCUUGUAGGAUAUCCGCAAAAGUAGAAGCCAGAAGGAGAUGUGCCUA
- apparent Kd [1]: 200 nM
- apparent Kd [2]: 119 nM

Sequence: CAGUACUGAGGAUAUACAUGAGGAUCACCCAUGUGUUCGUGGUAGGAUAUCCGCAAAAGUAGAAGCCAGAAGGAGAUGUGCGUG
- apparent Kd [1]: 17.7 nM
- apparent Kd [2]: 13.9 nM

Sequence: CAGUACUGAGGAUAUACAUGAGGAUCACCCAUGUGUUGCAGCUAGGAAACUAGCAAAAGUAGAAGGCAGUACUG
- apparent Kd [1]: 10.7 nM
- apparent Kd [2]: 21 nM

Sequence: CAGUGCAAUGUAGGAUAUGCUCAGGAAUACUGAGCAGAAGGACAUGAGGAUCACCCAUGUCAAAUGAAAGAUAAUAAAGCACUG
- apparent Kd [1]: 14.6 nM
- apparent Kd [2]: 18.9 nM

Sequence: CAUAAGAUAGGAUAUACAGGCCCGUCUUUAUAUUGAUCCCGACAUGAGGAUCACCCAUGUAGAAGGAUCAUAUG
- apparent Kd [1]: 13.7 nM
- apparent Kd [2]: 15.2 nM

Sequence: CAUGUCCUCACAGGAUAUGCAAUGUAUUUCAUUGCAGAAGGGUGAAUACAUGAGGAUCACCCAUGUGGACAUGAUAUAUUUAAG
- apparent Kd [3]: 880 nM
- apparent Kd [4]: 76.6 nM

Sequence: CAUGUCUGAGGAUAUCGUUUUUUGUACAUGAGGAUCACCCAUGUCCUAUUUUUUUUAUUUCGAGAAGGCAGUGUAU
- apparent Kd [1]: 47.7 nM
- apparent Kd [2]: 37.7 nM

Sequence: CAUUAAUUCAUUAUAGUUAUUAUACAGGAUAUGUUACAUGAGGAUCACCCAUGUAUUCAUGGUAAACAGAAGGGUAAUACUCGU
- apparent Kd [1]: 49.3 nM
- apparent Kd [2]: 45.9 nM

Sequence: CAUUAAUUCAUUAUAGUUAUUAUACAGGAUAUGUUACAUGAGGAUCACCCAUGUAUUCAUGGUAAACAGAAGGGUAAUUCUAGU
- apparent Kd [1]: 20.1 nM
- apparent Kd [2]: 19.7 nM

Sequence: CAUUUACAGGGAGGAUAUACAUGAGGAUCACCCAUGUCAUCAUACGAUCUUUCUUUUGUAUGAGUGUAGAAGGCCCAACUACCA
- apparent Kd [1]: 13.6 nM
- apparent Kd [2]: 14.6 nM

Sequence: CCAACGUACAAUUUAGAUCUACAUGAGGAUCACCCAUGUACGGAGGAUAUCAGCUCGAAUAGAGCUGAGAAGGCCGAAUUAAUU
- apparent Kd [3]: 371 nM
- apparent Kd [4]: 89.4 nM

Sequence: CCACCCUGAGGAUAUCCACCCUCAUACAUGAGGAUCACCCAUGUUCAUGCCUGAGUUCCCGGAGAAGGCAGAUUCC
- apparent Kd [1]: 109 nM
- apparent Kd [2]: 87.2 nM

Sequence: CCACCCUGAGGAUAUCCACCCUGAUACAUGAGGAUCACCCAUGUUAAUGCCUGAGUUCCCGGAGAAGGCAGAUUCC
- apparent Kd [1]: 40.5 nM
- apparent Kd [2]: 34.7 nM

Sequence: CCAGCCGUUCAAGGAUAUGACAUGAGGAUCACCCAUGUGAAGUCGAACAUUGAUGCACACCUUAGUCAGAAGGUGGAUGGGUCU
- apparent Kd [1]: 30.9 nM
- apparent Kd [2]: 96.5 nM

Sequence: CCAGCGUAUGUGAGGAUAUGCUGGUCCUUGGAUCAGCAGAAGGCACAUGAGGAUCACCCAUGUGAGAACGUUGG
- apparent Kd [1]: 26.5 nM
- apparent Kd [2]: 187 nM

Sequence: CCAGCGUGUGUGAGGAUAUGCUGGUCCUUGGAUCAGCAGAAGGCACAUGAGGAUCACCCAUGUGAGUACGUUGG
- apparent Kd [1]: 16.9 nM
- apparent Kd [2]: 59.4 nM

Sequence: CCAUAAAAGAUCCAAAAUUACAACAUGAGGAUCACCCAUGUGCAGGAUAUCGUGAAAGUAAAAUACGAGAAGGGCAAACACUGC
- apparent Kd [1]: 365 nM
- apparent Kd [2]: 442 nM

Sequence: CCAUAAAAGAUCCAAAAUUACAACAUGAGGAUCACCCAUGUGCAGGAUAUCGUGCCAGUGAUGUACGAGAAGGGCAGACACUGC
- apparent Kd [1]: 356 nM
- apparent Kd [2]: 400 nM

Sequence: CCAUAAUUGAUCCAAUUUUACAACAUGAGGAUCACCCAUGUGCAGGAUAUCGUGAAAGUUAAAUACGAGAAGGGCAAGAACUGC
- apparent Kd [1]: 560 nM
- apparent Kd [2]: 356 nM

Sequence: CCAUAUAGGUAGGAUAUCGAUUUUAAUUAAUAUCGAGAAGGGUCAACAUGAGGAUCACCCAUGUCAGCAUGUAC
- apparent Kd [1]: 80.4 nM
- apparent Kd [2]: 75.5 nM

Sequence: CCAUGGCAUGUAGGAUAUCUCUGACAAAGUCAGAGAGAAGGACAUGAGGAUCACCCAUGUAAACCGAAAGGAACAUAGCCAUGG
- apparent Kd [1]: 6.31 nM
- apparent Kd [2]: 6.26 nM

Sequence: CCAUUCAGAGGAUAUGCGCAUAGAUAAGACUUUUUUUUUUAACAUGAGGAUCACCCAUGUAGAAGGCUGUAACC
- apparent Kd [1]: 23.2 nM
- apparent Kd [2]: 23.1 nM

Sequence: CCAUUUACUGAGGAUAUUGCAUCACCCGACUGAUAAGAAGGCAGAACAUGAGGAUCACCCAUGUGGGUACUCAC
- apparent Kd [1]: 73.7 nM
- apparent Kd [2]: 105 nM

Sequence: CCCAAACUUGGGUUUAAUGGUUCAUAGGAUAUGCUUGUACAUGAGGAUCACCCAUGUACUAUUGUGCAGAAGGGUGCAUGGCAA
- apparent Kd [3]: 39.8 nM
- apparent Kd [4]: 26.3 nM

Sequence: CCCGGACAUGAGGAUCACCCAUGUUAGGAUAUCUAGAGGAUCUAAACCGAAUAGAUCCAGAGAAGGGAUGUGGG
- apparent Kd [2]: 46.5 nM

Sequence: CCCGGUCUGGAGGAUAUUAUAGAGCGUGCUUAAUAAGAAGGUCAGACAUGAGGAUCACCCAUGUUCUUACCCGG
- apparent Kd [1]: 23.3 nM
- apparent Kd [2]: 53.8 nM

Sequence: CCCGUGUUAGGAUAUACGGCACACCCACCAGCGGGUGUAUAGUAGAAGGAACAUGAGGAUCACCCAUGUAUAAC
- apparent Kd [1]: 34.9 nM
- apparent Kd [2]: 51.4 nM

Sequence: CCCUAGGUAGGAUAUACUUGGACUCGGCUGAUGUGCCUAAAACAUGAGGAUCACCCAUGUAGAAGGACUAAGGC
- apparent Kd [1]: 12.6 nM
- apparent Kd [2]: 11.6 nM

Sequence: CCGAAUAAGCAGGAUAUCGUAUCGGAAACGAUACGAGAAGGGUUAACAUGAGGAUCACCCAUGUUCCUUAACGG
- apparent Kd [1]: 20.3 nM
- apparent Kd [2]: 24.8 nM

Sequence: CCGAAUAUGCAGGAUAUCUUAUCGGAAACGAUAAGAGAAGGGUAAACAUGAGGAUCACCCAUGUUCCUUAACGG
- apparent Kd [1]: 20.3 nM
- apparent Kd [2]: 21 nM

Sequence: CCGCAAAAGCAGGAUAUCGUAUCGGAUACGAUACGAGAAGGGUUUACAUGAGGAUCACCCAUGUUCCUUAGCGG
- apparent Kd [1]: 31.5 nM
- apparent Kd [2]: 36 nM

Sequence: CCGCAAAUGCAGGAUAUCGUAUCGGAUACGAUACGAGAAGGGCGUACAUGAGGAUCACCCAUGUGUCCUAGCGG
- apparent Kd [1]: 16.4 nM
- apparent Kd [2]: 23.3 nM

Sequence: CCGCCCUGAGGAUAUCCACCCUCAUACAUGAGGAUCACCCAUGUUCACCCUUGGGUUCCCGGAGAAGGCAGUUUUC
- apparent Kd [1]: 306 nM
- apparent Kd [2]: 521 nM

Sequence: CCGCGCGCGCGAGGAUAUCUAUAUCCAACAUGAGGAUCACCCAUGUUGAGGAUCACCCAUGUAAAGGAGAAGGCGCGCGCGCGG
- apparent Kd [3]: 44.8 nM
- apparent Kd [4]: 15.8 nM

Sequence: CCGGAAACGGGUAGCUGACAUGAGGAUCACCCAUGUGAAACACAGGAUAUGGAUCCUAAUUGGAUCCAGAAGGGUGUCAGCUAC
- apparent Kd [3]: 247 nM
- apparent Kd [4]: 37.2 nM

Sequence: CCGGAAAGGGAGGAUAUAGGAGUCGAUAGACACCUAGAAGGCCUGACAUGAGGAUCACCCAUGUGUCCUACCGG
- apparent Kd [1]: 15 nM
- apparent Kd [2]: 25 nM

Sequence: CCGGCUGCCGUGAGGAUAUGCCCGCGCGCCCGCGGGCAGAAGGCACAUGAGGAUCACCCAUGUCCUGCGGUCCC
- apparent Kd [1]: 17.4 nM
- apparent Kd [2]: 19.9 nM

Sequence: CCGGCUGCUGUGAGGAUAUGCCUGUGGGUGCGUGGGUAGAAGGCACAUGAGGAUCACCCAUGUCCUGCGGGCCC
- apparent Kd [1]: 123 nM
- apparent Kd [2]: 81.8 nM
